High-throughput results from PubChem.
BaF3 parental: reduces parental Ba/F3 cell viability, JAK2V617F counter-screen. AID 1486. CellTiter-Glo ATP luminescence. actives 1.1% (n = 220,000). inhibition, % at 5.6 µM;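 active = inhibition above a per-campaign cutoff, the mean inhibition of all tested compounds plus 3 SD, cut at about 27% in these data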;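 also: 0% = DMSO wells and 100% = JAK Inhibitor I control wells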
L major viab: reduces viability of Leishmania major promastigotes; resazurin fluorescence viability; inhibition, % at 10 µM; actives 9% (n = 200,000); AID 1063; in the data active = inhibition above about 50%;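 also: promastigotes grown with compound for 44 hours at 28 °C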
MT stabilizer: stabilizes microtubules in HeLa cells; actives 0.83% (n = 200,000); HeLa tubulin immunostaining HCS, 24 h; share of cells brighter than vehicle mean+2SD; % tubulin-high responders, % at 10 µM;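 active = plate Z-score above 3 for both tubulin-high and condensed-nucleus cell shares, with cell loss under 80%, at 10 µM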;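 also: anti alpha tubulin signal scored within the nucleus-defined area of each cell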
Ba/F3 V617F tox: lowers viability of Ba/F3 cells expressing EpoR and JAK2V617F. actives 1.1% (n = 220,000). AID 1446. inhibition, % at 5.6 µM. ATP luminescence;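 active = inhibition above the campaign mean plus 3 SD over all tested compounds, cut at about 24% in these data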;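 also: cytokine-independent growth of Ba/F3 cells driven by EpoR plus mutant JAK2; 0% = DMSO-treated cells and 100% = JAK inhibitor I control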
APP transl inh: APP translation inhibition | SH-SY5Y APP 5'UTR-luciferase reporter, luminescence | inhibition, % at 2 µM | actives 0.82% (n = 190,000);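 active = inhibition above a set limit, derived from the sample mean plus 3 SD, cut at about 45% in these data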
bCat nuc transl: alters nuclear translocation of beta-catenin in HeLa cells; immunofluorescence imaging; nuclear translocation activity, % at 5 µM; actives 0.3% (n = 190,000);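 active = nuclear translocation activity above 50% at 5 µM, with a well cell count of 50 or more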;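 also: per-cell ratio of nuclear to cytoplasmic median beta-catenin stain intensity; plate controls were DMSO negative control for no effect and GSK-3 inhibitor IX positive control for full effect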
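Assay system: human HeLa cells, native beta-catenin; doses: 5 µM primary, 0.02–20 µM confirmation; incubation: compound treatment 24 h, 37°C, 5% CO2; technique: fluorescence imaging of beta-catenin antibody stain plus DAPI; measure: % activation, nuclear-to-cytoplasmic median beta-catenin signal ratio per cell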
Starred values were filed as active, the others as inactive; / = not tested or not shown. Compounds with a hit are over-represented: about 9.6% of the library has one in this group of screens.

SMILES	BaF3 parental	L major viab	MT stabilizer	Ba/F3 V617F tox	APP transl inh	bCat nuc transl
COc1ccc(C(=O)NC(=S)Nc2ccccc2F)cc1	3	64*	3	-1	-116	0
CC(C)c1csc(CN2CCN(Cc3ccc(F)cc3)C(CCO)C2)n1 (centres undefined)	3	81*	2	-5	-22	-2
CCOc1ccc(/C=C/C(=O)c2ccccc2)cc1OC	-1	99*	5	-1	-144	2
O=C(CNc1ccccc1)N/N=C/c1cc([N+](=O)[O-])ccc1N1CCCC1	0	-1	3	4	8	-3
CN(C)C(=O)CSc1nc(-c2ccccc2)nc2c1CCCC2	5	9	4	1	8	/
O=[N+]([O-])c1ccc(/C=N/NS(=O)(=O)c2ccc(Cl)cc2)o1	6	53*	3	-1	-5	0
COC(=O)CSC1=C(C#N)C(c2ccc(F)cc2)CC(=O)N1 (centres undefined)	43*	-1	6	2	-28	-1
CCOC(=O)Cc1csc(NC(=O)CCSc2ccccc2)n1	2	-6	6	2	8	-6
Brc1ccc2ncc(Br)cc2c1	4	19	2	-2	-5	-2
O=C(Nc1cccc(S(=O)(=O)c2cccc(NC(=O)C3CC3)c2)c1)C1CC1	8	99*	3	-2	-15	0
O=C(CCc1ccc(Oc2cc([N+](=O)[O-])cc([N+](=O)[O-])c2)cc1)N1CCCCCC1	5	98*	2	0	4	-4
Cc1ccc2c(c1)N(CC(=O)NCCc1c[nH]c3ccccc13)C(=O)CO2	8	53*	6	1	-11	-6
COc1ccc(-c2[nH]ncc2CN(C)Cc2nonc2C)c(OC)c1	4	2	2	3	9	2
COc1ccc(C2=Nc3ccc(C)cc3C(c3ccccc3)N2CC(=O)NN)cc1 (centres undefined)	3	-2	1	-1	-6	1
O=C(CNC(=O)c1cccc(F)c1)N/N=C/c1cc(Br)ccc1OCc1ccccc1	3	51*	7	-1	-11	-2
O=C(COC(=O)c1ccc(Cl)c(S(=O)(=O)N2CCCCC2)c1)NCC1CCCO1 (centres undefined)	7	-2	1	4	0	0
COc1ccc(N=C(C)C2=C(O)c3ccccc3C2=O)cc1	3	56*	3	-1	-206	-4
CCN(CC)CCNC(=S)NC(=O)c1cn(-c2ccccc2)nc1-c1ccc(OC)cc1	2	91*	1	-1	-12	-2
COc1ccc(N(CC(=O)N/N=C(\C)CCc2ccccc2)S(=O)(=O)c2ccc(C)cc2)cc1	3	/	/	-1	/	1
Cc1cccc(N2CC(O)(c3cccs3)[N+]3=C2CCCC3)c1 (centres undefined)	36*	13	4	26*	-9	-1
CSc1ccccc1NC(=O)CSCc1ccc(C)cc1	2	8	30*	0	10	7
CC(C)(C)c1cc(NC(=O)CSc2nncs2)n(-c2ccccc2)n1	4	55*	3	1	-21	-1
Cc1ccc(C2CN(C)C3(C(=O)Nc4ccccc43)C23COc2ccccc2C3=O)cc1 (centres undefined)	0	29	2	-4	-6	-1
COC(=O)c1cc(NS(=O)(=O)c2ccc(C)c3ccccc23)ccc1N1CCOCC1	1	/	/	-2	/	-1
CC(C)NC(=O)C1CCN(C2CCN(Cc3nc4ccccc4s3)CC2)CC1	-1	86*	3	3	-15	3
SMILES	BaF3 parental	L major viab	MT stabilizer	Ba/F3 V617F tox	APP transl inh	bCat nuc transl
CS(=O)(=O)Nc1cccc2cccnc12	-3	80*	6	-2	8	-4
Cc1ccc(C(=O)CCC(=O)Nc2ccc(Cl)c(S(=O)(=O)Nc3cccc(Cl)c3)c2)cc1	8	14	3	3	-7	0
Cc1cc(C)cc(-n2cc[nH]c2=S)c1	5	-10	2	-3	-4	-2
CCc1nc(N2CCN(C(=O)c3ccco3)CC2)c2oc3ccccc3c2n1	6	83*	27*	4	9	14
Cc1ccc(-c2nn(-c3ccccc3)cc2C=O)o1	0	52*	2	-2	-144	2
Cc1ccc(C(=O)NC2CC3CCCC(C2)N3C(=O)NC2CCCCC2)cc1 (centres undefined)	-4	-4	4	-1	14	-2
CC1CN(C(=O)/C=C/c2ccc([N+](=O)[O-])s2)CC(C)O1 (centres undefined)	4	82*	5	4	-18	1
COc1cc([N+](=O)[O-])ccc1NC(=O)COC(=O)c1n[nH]c2ccccc12	5	60*	2	2	2	/
COc1nc2c(c(-c3cc(Br)cs3)c1C#N)Cc1ccccc1-2	0	/	/	2	/	1
COC(=O)C1=CN(Cc2ccc(OC)cc2)C=C(C(=O)OC)C1c1ccsc1	7	100*	3	2	10	0
CCCOC(=O)c1cc(-c2ccc(/C=C3/C(=O)N(C)C(=O)C(C#N)=C3C)o2)ccc1Cl	5	4	5	0	23	/
COC(=O)CNC(c1ccccc1)c1cc(C)ccc1NC(=O)c1cccc(Cl)c1 (centres undefined)	2	16	2	-1	-7	-1
COc1ccc(C(=O)C2CCCN(Cc3cnc(N4CCOCC4)s3)C2)cc1F (centres undefined)	-1	/	/	-2	/	0
CN(C)CCCN(C(=O)CCc1ccccc1)c1nc2ccc(F)cc2s1	3	48	3	-1	-1	-3
CCOC(=O)c1cnc2ccc(OCC)cc2c1N(C)Cc1ccccc1	0	98*	3	-1	11	-2
CN(C)S(=O)(=O)c1ccc(-c2csc(N/N=C/c3ccco3)n2)cc1	0	/	/	0	/	-1
Cc1ccc(S(=O)(=O)NCC(c2cccnc2)N2CCOCC2)cc1 (centres undefined)	1	6	3	0	-12	0
Nc1nc(NCc2ccccc2)nc(NCc2ccccc2)c1[N+](=O)[O-]	5	18	1	0	-1	-1
O=C(COC(=O)c1c2c(nc3ccccc13)/C(=C/c1ccco1)CC2)NC1CCCC1	1	89*	2	0	-24	4
CC(Sc1nnnn1-c1ccccc1)C(=O)Nc1ccc(Cl)cn1 (centres undefined)	3	9	2	-2	-11	/
